Results of several laboratories.
Lines come from different studies, so protocols differ.
M-phase phosphoprotein 8 chromodomain: M-phase phosphoprotein 8, chromodomain (Homo sapiens, UniProt Q99549)
HTR1A: 5-hydroxytryptamine receptor 1A (HTR1A, Homo sapiens, UniProt P08908)
AChE: AChE (Phlebotomus papatasi, UniProt M1F887)
IKBKB: Inhibitor of nuclear factor kappa-B kinase subunit beta (IKBKB, Homo sapiens, UniProt O14920)

SMILES | target | read-out | mode | technique | IC50
CCN(CCCC[C@H](NC(=O)[C@H](Cc1ccccc1)NC(=O)[C@H](C)NC(=O)[C@H](Cc1ccccc1)NC(=O)c1cccnc1)C(=O)N[C@@H](CO)C(N)=O)C(C)C | M-phase phosphoprotein 8 chromodomain | cell-free assay |  | TR-FRET | 0.55 µM
O=C(CCCc1ccc(N(CCCl)CCCl)cc1)NCCC1CCN(CCOc2ccc(Oc3c(-c4ccc(O)cc4)sc4cc(O)ccc34)cc2)CC1 | Estrogen receptor (ESR1, Homo sapiens, UniProt P03372) | ligand displacement |  | radioligand | 0.037 µM
CC(CCc1ccccc1)NC(C)C(O)c1ccc(O)cc1 (centres unmarked) | HTR1A | ligand displacement |  | radioligand | 3.38 µM
CCN(CCCC[C@H](NC(=O)[C@H](CC(C)C)NC(=O)[C@H](C)NC(=O)[C@H](Cc1ccccc1)NC(=O)c1ccc(N)cc1)C(=O)N[C@@H](CO)C(N)=O)C(C)C | M-phase phosphoprotein 8 chromodomain | cell-free assay |  | TR-FRET | 1.8 µM
CNC(=O)Oc1cccc2ccccc12 | AChE | enzyme activity | inhibitor |  | 0.167 µM
CCCCCNC(=N)N/N=C/c1c[nH]c2ccc(OC)cc12 | HTR1A | calcium signal | antagonist |  | 0.87 µM
CNC(=O)Oc1cccc2c1OC(C)(C)C2 | AChE | enzyme activity | inhibitor |  | 0.008 µM
O=c1c2ccccc2[se]n1-c1ccccc1 | Leucine-rich repeat serine/threonine-protein kinase 2 (LRRK2, Homo sapiens, UniProt Q5S007) | enzyme activity | inhibitor | radiometric | 2 µM
CCOP(=O)(OCC)Oc1ccc2c(C)c(Cl)c(=O)oc2c1 | AChE | enzyme activity | inhibitor |  | 0.43 µM
C=C(C)[C@@H]1CCC(C)=C[C@H]1c1c(O)cc(CCCCC)cc1O | G-protein coupled receptor 52 (GPR52, Homo sapiens, UniProt Q9Y2T5) | cAMP | antagonist |  | 2.45 µM
COc1ncccc1-c1cnn2ccc(N3CCN(C(=O)OC(C)C)CC3)nc12 | Alpha-2C adrenergic receptor (ADRA2C, Homo sapiens, UniProt P18825) | cell-free assay |  |  | > 30 µM
CCN(CCCC[C@H](NC(=O)[C@H](CC(C)C)NC(=O)[C@H](C)NC(=O)[C@H](Cc1ccccc1)NC(=O)c1ccc(N)c(Br)c1)C(=O)N[C@@H](CO)C(N)=O)C(C)C | M-phase phosphoprotein 8 chromodomain | cell-free assay |  | TR-FRET | 0.4 µM
COCCOCOc1cc(OCc2ccc(Br)cc2)c(C(=O)/C=C/c2ccc(C(=O)O)cc2)cc1C12CC3CC(CC(C3)C1)C2 | IKBKB | enzyme activity | inhibitor | TR-FRET | 2.73 µM
CCN(CCCC[C@H](NC(=O)[C@H](CC(C)C)NC(=O)[C@H](C)NC(=O)[C@H](Cc1ccccc1)NC(=O)c1ccc(NC)cc1)C(=O)N[C@@H](CO)C(N)=O)C(C)C | M-phase phosphoprotein 8 chromodomain | cell-free assay |  | TR-FRET | 4.4 µM
CNC(=O)Oc1cccc2c1OC(C)(C)O2 | AChE | enzyme activity | inhibitor |  | 0.015 µM
COCCOCOc1cc(OCc2cc(F)cc(F)c2)c(C(=O)/C=C/c2ccc(C(=O)O)cc2)cc1C12CC3CC(CC(C3)C1)C2 | IKBKB | enzyme activity | inhibitor | TR-FRET | 1.83 µM
CCN(CCCC[C@H](NC(=O)[C@H](CC(C)C)NC(=O)[C@H](C)NC(=O)[C@H](Cc1ccccc1)NC(=O)c1cccnc1)C(=O)N[C@@H](CO)C(N)=O)C(C)C | M-phase phosphoprotein 8 chromodomain | cell-free assay |  | TR-FRET | 2.2 µM
